# The source made the active and inactive calls. No cut-off for these calls is given here.
# Columns and labels:
# Cyanidioschyzon merolae [1] = test: Binding affinity to Cyanidioschyzon merolae ABCB1 assessed as Km
# Method in brief: (§1)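 Purified wild-type CmABCB1 in β-DDM micelles; ATPase activity measured against rhodamine concentration with 5 mM ATP in 50 mM Tris–HCl (pH 7.5 at 37 °C), 150 mM NaCl, 0.05% (w/v) β-DDM, 37 °C, 30 min. Bell-shaped activity curve fitted to a modified Michaelis–Menten equation giving Km (stimulation) and Ki (substrate inhibition); means ± SD, n = 3.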
# [2] = Inhibition of Cyanidioschyzon merolae ABCB1 ATPase activity assessed as inhibition constant by colorimetric analysis; method in brief: as §1
# Cyanidioschyzon merolae [3] = test: Potency index, ratio of test compound Ki to Rhodamine 6G Ki for inhibition of Cyanidioschyzon merolae ABCB1 ATPase activity assessed as inhibition constant by colorimetric analysis
# Cyanidioschyzon merolae [4] = test: Substrate activity at Cyanidioschyzon merolae ABCB1 4WY/M391W mutant assessed as tryptophan quenching ratio by measuring inner chamber entry by fluorescence based analysis
# Method in brief: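 Purified CmABCB1 4WY/M391W mutant (four of six native Trp removed, Trp introduced at 391), 13 μg/mL in 20 mM Tris–HCl (pH 7.5 at 25 °C), 150 mM NaCl, 0.05% (w/v) β-DDM, titrated with compound (0–1.0 μM) at 25 °C; excitation 290 nm, quenching ratio of emission at 340 nm.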
# Cyanidioschyzon merolae [5] = test: Potency index, ratio of test compound Km to Rhodamine 6G Km for binding affinity to Cyanidioschyzon merolae ABCB1 assessed as Km
# Saccharomyces cerevisiae [6] = test: Antimicrobial activity against Saccharomyces cerevisiae expressing AD1-8u- cells assessed as growth inhibition upto 30 uM incubated for 15 to 17 hrs; assay type: functional, organism-based; conditions: time 15-17 hrs
# Method in brief: (§2)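 S. cerevisiae AD1-8u cells expressing wild-type CmABCB1, alongside mock-transfected AD1-8u cells, grown in YPD medium with a range of drug concentrations at 30 °C for 15–17 h; growth compared between strains; means ± SD, n = 3.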
# Saccharomyces cerevisiae [7] = test: Antimicrobial activity against Saccharomyces cerevisiae expressing AD1-8u- cells assessed as growth inhibition at 1 uM incubated for 15 to 17 hrs; assay type: functional, organism-based; conditions: time 15-17 hrs; method in brief: as §2
compound,measurement,setting,value
O=C(OCc1cc(C(F)(F)F)cc(C(F)(F)F)c1)c1ccccc1C1=c2cc3c(cc2Oc2cc4c(cc21)CCCN4)=NCCC3,Km,Cyanidioschyzon merolae [1],2.3 µM
same,Ki,[2],6.3 µM
COc1cc(COC(=O)c2ccccc2C2=c3cc4c(cc3Oc3cc5c(cc32)CCCN5)=NCCC4)cc(OC)c1,Km,Cyanidioschyzon merolae [1],0.31 µM
same,Ki,[2],31 µM
O=C(OCc1ccccc1C(F)(F)F)c1ccccc1C1=c2cc3c(cc2Oc2cc4c(cc21)CCCN4)=NCCC3,Km,Cyanidioschyzon merolae [1],3.9 µM
same,Ki,[2],1.2 µM
O=C(OCc1cccc(C(F)(F)F)c1)c1ccccc1C1=c2cc3c(cc2Oc2cc4c(cc21)CCCN4)=NCCC3,Km,Cyanidioschyzon merolae [1],0.44 µM
same,Ki,[2],18 µM
COc1ccc(COC(=O)c2ccccc2C2=c3cc4c(cc3Oc3cc5c(cc32)CCCN5)=NCCC4)cc1,Km,Cyanidioschyzon merolae [1],0.73 µM
same,Ki,[2],9.1 µM
COc1cccc(OC)c1COC(=O)c1ccccc1C1=c2cc3c(cc2Oc2cc4c(cc21)CCCN4)=NCCC3,Km,Cyanidioschyzon merolae [1],0.55 µM
same,Ratio Ki,Cyanidioschyzon merolae [3],120
same,Ki,[2],5.8 µM
same,Activity,Cyanidioschyzon merolae [4],30%
same,Ratio,Cyanidioschyzon merolae [5],5
CC/N=c1/cc2oc3cc(NCC)c(C)cc3c(-c3ccccc3C(=O)OCC)c-2cc1C,Km,Cyanidioschyzon merolae [1],2.9 µM
same,Activity,Saccharomyces cerevisiae [6],inactive
same,Ki,[2],690 µM
same,Activity,Saccharomyces cerevisiae [7],Active
COc1ccccc1COC(=O)c1ccccc1C1=c2cc3c(cc2Oc2cc4c(cc21)CCCN4)=NCCC3,Km,Cyanidioschyzon merolae [1],0.5 µM
same,Ki,[2],8.2 µM
CCCCOC(=O)c1ccccc1C1=c2cc3c4c(c2Oc2c1cc1c5c2CCCN5CCC1)CCC[N+]=4CCC3,Km,Cyanidioschyzon merolae [1],1.5 µM
same,Ki,[2],43 µM
O=C(OCc1ccc2ccccc2c1)c1ccccc1C1=c2cc3c(cc2Oc2cc4c(cc21)CCCN4)=NCCC3,Km,Cyanidioschyzon merolae [1],0.77 µM
same,Ki,[2],9.6 µM
CCCC/N=c1/cc2oc3cc(NCCCC)c(C)cc3c(-c3ccccc3C(=O)OCCCC)c-2cc1C,Km,Cyanidioschyzon merolae [1],3.2 µM
same,Ki,[2],160 µM
CCCCOC(=O)c1ccccc1-c1c2cc(C)/c(=N\CC)cc-2oc2cc(NCC)c(C)cc12,Km,Cyanidioschyzon merolae [1],4.6 µM
same,Ki,[2],560 µM
CCCCOC(=O)c1ccccc1C1=c2cc3c(cc2Oc2cc4c(cc21)CCCN4)=NCCC3,Km,Cyanidioschyzon merolae [1],1.7 µM
same,Ki,[2],14 µM
O=C(OCc1cccc([N+](=O)[O-])c1)c1ccccc1C1=c2cc3c(cc2Oc2cc4c(cc21)CCCN4)=NCCC3,Km,Cyanidioschyzon merolae [1],0.55 µM
same,Ki,[2],12 µM
CCCCOC(=O)c1ccccc1-c1c2cc(C)c(=[N+]3CCCC3)cc-2oc2cc(N3CCCC3)c(C)cc12,Km,Cyanidioschyzon merolae [1],1.1 µM
same,Ki,[2],110 µM
Cc1cccc(COC(=O)c2ccccc2C2=c3cc4c(cc3Oc3cc5c(cc32)CCCN5)=NCCC4)c1,Km,Cyanidioschyzon merolae [1],0.56 µM
same,Ki,[2],8.4 µM
O=C(OCc1ccccc1)c1ccccc1C1=c2cc3c(cc2Oc2cc4c(cc21)CCCN4)=NCCC3,Km,Cyanidioschyzon merolae [1],0.81 µM
same,Ki,[2],8.9 µM
CN(C)c1cccc(COC(=O)c2ccccc2C2=c3cc4c(cc3Oc3cc5c(cc32)CCCN5)=NCCC4)c1,Km,Cyanidioschyzon merolae [1],0.52 µM
same,Ki,[2],10 µM
COc1cccc(COC(=O)c2ccccc2C2=c3cc4c(cc3Oc3cc5c(cc32)CCCN5)=NCCC4)c1,Km,Cyanidioschyzon merolae [1],0.58 µM
same,Ki,[2],8.2 µM
O=C(OCCc1ccccc1)c1ccccc1C1=c2cc3c(cc2Oc2cc4c(cc21)CCCN4)=NCCC3,Km,Cyanidioschyzon merolae [1],1.4 µM
same,Ki,[2],8.1 µM

# Source: ChEMBL document CHEMBL5357076, “Structure-ATPase Activity Relationship of Rhodamine Derivatives as Potent Inhibitors of P-Glycoprotein CmABCB1” (ACS Med Chem Lett, 2024)
